TRPC6 act – mouse TRPC6 channel activators, primary screen, cell-based, HEK293, membrane potential dye; Short transient receptor potential channel 6 (Mus musculus), Q61143; HEK293-TRPC6 membrane potential dye fluorescence; active compounds read high; B-score at 10 µM; 310,000 compounds, 0.13% hits;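 active means B-score of the integrated fluorescence ratio above library mean plus 3 SD, and starting fluorescence ratio within library mean plus 5 SD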;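 further: higher score means more depolarization so channel activation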
Target sequence (Q61143 whole entry, looked up): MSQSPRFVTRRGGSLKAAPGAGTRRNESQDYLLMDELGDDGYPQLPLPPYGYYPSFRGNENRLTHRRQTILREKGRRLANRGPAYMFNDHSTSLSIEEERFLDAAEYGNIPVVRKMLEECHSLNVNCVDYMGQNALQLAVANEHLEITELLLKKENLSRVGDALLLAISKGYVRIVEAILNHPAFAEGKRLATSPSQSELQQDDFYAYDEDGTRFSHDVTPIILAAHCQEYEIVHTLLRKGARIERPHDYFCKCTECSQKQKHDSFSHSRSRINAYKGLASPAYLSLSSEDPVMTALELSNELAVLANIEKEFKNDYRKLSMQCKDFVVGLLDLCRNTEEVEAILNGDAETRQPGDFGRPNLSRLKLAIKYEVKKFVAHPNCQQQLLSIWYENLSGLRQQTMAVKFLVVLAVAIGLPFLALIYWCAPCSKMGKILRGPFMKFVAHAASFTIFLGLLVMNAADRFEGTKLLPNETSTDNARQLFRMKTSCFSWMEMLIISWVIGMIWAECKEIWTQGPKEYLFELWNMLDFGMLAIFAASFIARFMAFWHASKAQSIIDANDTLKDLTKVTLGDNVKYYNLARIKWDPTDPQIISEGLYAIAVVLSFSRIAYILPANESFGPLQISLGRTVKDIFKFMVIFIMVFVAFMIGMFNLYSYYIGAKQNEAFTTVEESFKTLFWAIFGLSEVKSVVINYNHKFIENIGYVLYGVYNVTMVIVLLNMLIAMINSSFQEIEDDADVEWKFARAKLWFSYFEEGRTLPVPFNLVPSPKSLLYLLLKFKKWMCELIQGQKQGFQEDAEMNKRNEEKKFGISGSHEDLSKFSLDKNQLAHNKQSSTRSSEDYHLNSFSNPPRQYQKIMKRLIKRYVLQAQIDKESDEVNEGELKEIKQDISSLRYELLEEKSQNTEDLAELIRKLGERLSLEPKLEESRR
TRPC4 potent – positive allosteric modulators of TRPC4, primary screen, cell-based, mouse TRPC4beta, HEK293 mu-opioid, Fluo-4 calcium | Short transient receptor potential channel 4 (Mus musculus), Q9QUQ5 | DAMGO EC20, Fluo-4 Ca2+ flux; active compounds read high | B-score at 10 µM | 310,000 compounds, 0.42% hits | AID 2227, 2009;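 active means B-score of calcium response area above 5 SD of library B-scores, with initial fluorescence ratio within 5 SD of library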
TRPC4 act – activators of mouse TRPC4 channel, primary screen, Fluo4 calcium, HEK293 TRPC4beta/mu-opioid cells. Fluo4 calcium fluorescence; active compounds read high. 310,000 compounds, 0.49% hits. B-score at 10 µM. Short transient receptor potential channel 4 (Mus musculus), Q9QUQ5;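 active means B-score above 5 SD of library B-scores, and initial fluorescence ratio not above library mean plus 5 SD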;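 further: positive B-score marks a calcium rise read as TRPC4 activation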
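Assay system – TRPC4beta and mu-opioid receptor HEK293 stable cells · Measured by – Fluo4 fluorescence, kinetic · Schedule – dye loading 45 min room temperature, 110 s kinetic read · Read-out – B-scored integrated calcium fluorescence ratio · Controls – buffer and maximal DAMGO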
Yeast superoxide – reduction of superoxide in aged yeast, primary screen, HTS. S. cerevisiae aged cells, superoxide DHE fluorescence; active compounds read low. AID 2690, 2010. 330,000 compounds, 0.18% hits. superoxide response (% of plate mean), % at 10 µM;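 active means superoxide response under a set limit, about three screen SD below normal, cut at about 65% in these data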;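 further: yeast aged for seven days with compound at 30 °C before DHE staining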
TRPC6 inhibitor – mouse TRPC6 channel inhibitors, primary screen, cell-based, HEK293, membrane potential dye; Short transient receptor potential channel 6 (Mus musculus), Q61143; ACh-evoked depolarization; active compounds read low; B-score at 10 µM; 310,000 compounds, 1.1% hits; AID 2553, 2010;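 active means B-score under library mean minus 3 SD, initial fluorescence not abnormally high, positive integrated signal ratio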;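 further: B-score derived from integrated fluorescence ratio over the kinetic read; more negative B-score means stronger inhibition of depolarization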
TRPC4 inh – inhibitors of mouse TRPC4 channel, primary screen, Fluo4 calcium, HEK293 TRPC4beta/mu-opioid cells | DAMGO-evoked Fluo4 calcium flux; active compounds read low | Short transient receptor potential channel 4 (Mus musculus), Q9QUQ5 | AID 2247, 2010 | 300,000 compounds, 0.39% hits | B-score at 10 µM;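 active means B-score over 3 SD under the library average, no early fluorescence shift, positive overall ratio signal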
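Signal: kinetic Fluo4 fluorescence imaging of calcium influx. Material: stable TRPC4beta/mu-opioid receptor HEK293 cells. Probe or stimulus: DAMGO in two steps, submaximal then maximal.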
Numbers stand for hits; – = inactive; · = no result shown. Only some compounds are listed: those with a hit (about 2.3% of all), similar ones and a draw of the others.

SMILES	TRPC6 act	TRPC4 potent	TRPC4 act	Yeast superoxide	TRPC6 inhibitor	TRPC4 inh
Cc1onc(-c2ccccc2)c1C(=O)NNC(=S)NC(=O)/C=C/c1ccccc1	–	–	59	–	–	-7
Cc1ccc(COn2c(-c3ccc(Cl)cc3Cl)nc3ncccc32)cc1	–	–	59	–	–	-8
c1ccc(CCNc2ncnc3sccc23)nc1	–	–	51	–	–	–
CCOC(=O)C1CCN(C(=O)c2sc3ncnc(N4CCC(C)CC4)c3c2C)CC1	–	–	–	–	–	–
CSCc1c(C(=O)NCCc2ccccn2)oc2ccccc12	–	12	–	–	–	–
CC1CCCCN1CCCNC(=O)c1nn(C)c2c1CSc1ccccc1-2 (centres undefined)	–	–	–	–	–	-7
CCN1CCCC1CNC(=O)c1ccc2c(c1)N(Cc1ccccc1F)C(=O)c1ccccc1S2(=O)=O (centres undefined)	–	–	–	–	–	–
COc1ccc(CN2CCCC2C(=O)Nc2ccc(OC)c(OC)c2)cc1OC (centres undefined)	–	–	–	–	-5.7	–
CC1(C(=O)NC(=S)NNC(=O)c2ccncc2)CCCCC1	–	–	97	–	–	–
CCCCn1c(N)c(N(CC(C)C)C(=O)c2ccc(N(C)S(=O)(=O)c3ccc(C)cc3)cc2)c(=O)[nH]c1=O	–	–	–	–	–	–
CN(C)C(CNC(=S)Nc1ccc(F)cc1)c1cccnc1 (centres undefined)	–	–	80	–	–	–
N#Cc1c(Oc2ccc3ccccc3c2)sc(C(=O)c2ccccc2)c1N	–	12	–	–	–	–
CC(C)(C)NCC(O)CON=C1c2ccccc2-c2ccccc21 (centres undefined)	–	10	–	–	–	–
COc1ccccc1Nc1nc(C)cc(C)n1	–	–	–	–	–	–
COc1ccccc1NC(=S)N(Cc1ccc(C(=O)O)cc1)Cc1ccc(OC)c(OC)c1	–	–	–	–	–	–
Cc1ccc(/C=C/C2=NN(Cc3ccc(Cl)c(Cl)c3)C(=O)CC2)cc1	–	–	–	–	–	–
CC(=O)Nc1ccc(S(=O)(=O)N(C)c2ccc(O)cc2)cc1	–	–	–	–	–	–
CCOC(=O)c1cnc2c(C)c(Cl)ccc2c1NCCCN1CCOCC1	–	–	–	–	–	–
Cc1ccc(CN2C3=NCCN3c3ccccc32)cc1	–	–	–	–	–	-6
CCOc1ccc(NS(=O)(=O)c2ccc(C(=O)N3CCCC(C)C3)cc2)cc1 (centres undefined)	–	–	54	–	–	–
CCOc1cc(/C=C2\N=C(SCC)SC2=O)cc([N+](=O)[O-])c1OC(C)=O	–	–	–	–	–	–
CC/C(=C/c1sc2ccccc2[n+]1CC)SC	–	–	–	–	–	–
O=[N+]([O-])c1cc(C(F)(F)F)ccc1N1CCCNCC1	–	42	83	–	–	–
CCC(=O)N(C)CCc1cc2c(c(OC)c1/C=N/NC(=O)c1ccccc1O)OCO2	–	–	–	–	–	–
CCOC(=O)Cn1c(=O)oc2cc(S(=O)(=O)Nc3ccc(F)cc3)ccc21	–	–	47	–	–	–
SMILES	TRPC6 act	TRPC4 potent	TRPC4 act	Yeast superoxide	TRPC6 inhibitor	TRPC4 inh
Cc1c(NC(=S)NC(=O)c2cccc3ccccc23)cccc1C(=O)O	–	–	–	–	–	–
Cc1n[nH]c(C)c1Cc1c(F)cccc1Cl	–	–	–	–	–	-6
CC(C)(C)c1ccc(C(=O)N2CCC(=O)N(C(COCc3ccccc3)Cc3ccccc3)CC2)cc1 (centres undefined)	–	–	50	–	–	–
COc1ccc2ccccc2c1CNC(C)c1ccccc1 (centres undefined)	–	–	–	–	–	–
CCCCN(C)CCCNC(=O)CN1N=C(c2ccc(Cl)cc2)CCC1=O	–	12	102	–	–	–
COc1ccc(-c2cc(C(=O)NCc3ccco3)c3ccccc3n2)cc1OC	–	–	–	–	–	–
Cc1nnc(NC(=O)c2ccc(S(=O)(=O)N3CCCCC3C)cc2)o1 (centres undefined)	–	–	–	–	–	–
OC(CNC1CCCc2ccccc21)COc1c(Cl)cccc1Cl (centres undefined)	–	–	44	–	–	-5
CN1CCc2c(sc(NC(=O)c3ccc(S(=O)(=O)N4CCCC4)cc3)c2C(N)=O)C1	–	–	–	–	-5.95	–
Cc1ccc(-c2ccc3c(c2)S(=O)(=O)c2ccccc2C3=O)cc1	–	29	–	–	–	–
CCOCCCNC(=O)CCn1ccc2cc(S(=O)(=O)N3CCCC3)ccc21	–	–	–	–	–	–

Assay outcomes (PubChem BioAssay)
